The record followed here is ChEMBL document CHEMBL3588803, “Design, synthesis and pharmacology of 1,1-bistrifluoromethylcarbinol derivatives as liver X receptor β-selective agonists” (Bioorg Med Chem Lett, 2015).

One data set relates to Syrian golden hamster. Nature of the data set: Drug level in CE-2 chow diet-fed golden Syrian hamster treated with 100 mg/kg, po 3-(4-(4-(1,1,1,3,3,3-Hexafluoro-2-hydroxypropan-2-yl)-2,6-di-n-propylphenoxy)-butyl)-5-(4-(1-methylethoxy)phenyl)-5-methylimidazolidine-2,4-dione assessed as compound formation after 0.5 to 24 hrs by HPLC-LC-MS/MS method. It is filed as ADME, organism-based, Mesocricetus auratus. To be noted: in vivo.

Data set [1] relates to Hamster. Description: Hypolipidemic effect in Bio F1B hamster fed with high fat and cholesterol diet assessed as LDL-cholesterol level at 10 mg/kg, po relative to control. In kind it is functional, Cricetinae.
For data set [2], the system named is Hamster. Nature of the data set: Effect in lipid profiles in Bio F1B hamster fed with high fat and cholesterol diet assessed as triglyceride level at 10 mg/kg, po relative to control. It is filed as organism-based. To be noted: cricetinae, in vivo.
Data set [3] concerns Hamster. Description: Increase in ABCA1 gene expression in Bio F1B hamster intestine at 10 mg/kg, po. It is filed as functional, Cricetinae.
Data set [4] concerns Hamster. Description: Hypolipidemic effect in Bio F1B hamster fed with high fat and cholesterol diet assessed as lipid-accumulation area in aortic arch at 10 mg/kg, po relative to control. In kind it is functional, Cricetinae.
Data set [5] deals with Hamster. Description: Increase in ABCG8 gene expression in Bio F1B hamster intestine at 10 mg/kg, po. It is filed as functional, Cricetinae.
For data set [6], the system named is Hamster. Nature of the data set: Hypolipidemic effect in Bio F1B hamster fed with high fat and cholesterol diet assessed as total cholesterol level at 10 mg/kg, po relative to control. In kind it is functional, Cricetinae.
Data set [7] relates to Hamster. Nature of the data set: Increase in ABCA1 gene expression in Bio F1B hamster peripheral blood at 10 mg/kg, po. In kind it is functional, Cricetinae.
In data set [8] the test system is Hamster. Nature of the data set: Increase in ABCG5 gene expression in Bio F1B hamster intestine at 10 mg/kg, po. In kind it is functional, Cricetinae.
The test system of data set [9] is Hamster. Nature of the data set: Hypolipidemic effect in Bio F1B hamster fed with high fat and cholesterol diet assessed as HDL-cholesterol level at 10 mg/kg, po relative to control. It is filed as functional, Cricetinae.
Data set [10] addresses T1, Oxysterols receptor LXR-beta (Homo sapiens, UniProt P55055).
T1 sequence (P55055 whole entry): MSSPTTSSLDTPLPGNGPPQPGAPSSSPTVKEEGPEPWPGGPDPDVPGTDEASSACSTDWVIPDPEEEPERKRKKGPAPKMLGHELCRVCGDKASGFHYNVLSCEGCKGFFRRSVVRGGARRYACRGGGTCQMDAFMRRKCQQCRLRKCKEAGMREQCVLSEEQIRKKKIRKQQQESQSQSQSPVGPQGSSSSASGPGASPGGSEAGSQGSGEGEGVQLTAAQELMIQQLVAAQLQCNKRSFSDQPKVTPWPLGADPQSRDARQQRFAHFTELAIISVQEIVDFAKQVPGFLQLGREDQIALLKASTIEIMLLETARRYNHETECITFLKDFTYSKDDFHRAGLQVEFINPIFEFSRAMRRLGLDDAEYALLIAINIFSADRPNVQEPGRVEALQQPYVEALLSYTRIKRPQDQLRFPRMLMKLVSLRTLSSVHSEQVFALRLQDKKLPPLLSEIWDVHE
Description: Agonist activity at LXRbeta (unknown origin) expressed in CHOK1 cells incubated for 24 hrs by GAL4-responsive luciferase reporter gene assay. In kind it is cell-based, CHO-K1. A digest of the protocol: (§1)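 CHO-K1 cells carrying the GAL4-responsive pG5luc reporter and a GAL4-LXR LBD construct were seeded at 20,000 cells/well in HAM-F12 with 10% immobilized fetal bovine serum, penicillin G and streptomycin, at 37 °C and 5% CO2. After 24 h, compound was added at 0.01–30 µM for a further 24 h. Luminescence was read with Bright-Glo substrate. EC50 is the mean of two independent experiments.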
In general terms: In a reporter assay the amount or activity of a reporter protein is the signal.

Data set [11] deals with T2, Oxysterols receptor LXR-alpha (Homo sapiens) (UniProt Q13133).
T2 sequence (whole entry): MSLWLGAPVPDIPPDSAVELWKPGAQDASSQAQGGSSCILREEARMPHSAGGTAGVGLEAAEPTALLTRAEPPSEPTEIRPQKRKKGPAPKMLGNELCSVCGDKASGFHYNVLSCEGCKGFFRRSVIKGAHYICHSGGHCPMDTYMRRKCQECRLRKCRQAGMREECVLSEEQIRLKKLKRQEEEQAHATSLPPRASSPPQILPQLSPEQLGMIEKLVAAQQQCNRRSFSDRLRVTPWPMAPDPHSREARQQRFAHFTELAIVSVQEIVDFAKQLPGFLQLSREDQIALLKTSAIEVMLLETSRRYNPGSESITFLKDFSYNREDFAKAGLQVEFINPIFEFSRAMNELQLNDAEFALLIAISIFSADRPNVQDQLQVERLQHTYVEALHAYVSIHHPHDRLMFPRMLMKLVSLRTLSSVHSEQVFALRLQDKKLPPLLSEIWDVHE
Description: Agonist activity at LXRalpha (unknown origin) expressed in CHOK1 cells incubated for 24 hrs by GAL4-responsive luciferase reporter gene assay relative to 10 uM T0901317. In kind it is cell-based. As to conditions: CHO-K1. A digest of the protocol: (§2)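 The GAL4-LXR LBD luciferase reporter was run in CHO-K1 cells. Cells were seeded at 20,000/well in HAM-F12 with 10% immobilized FBS and antibiotics for 24 h, then exposed to compound at 0.01, 0.1, 1, 10 and 30 µM for 24 h, with a Bright-Glo luminescence read-out. Values are means of two independent experiments.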

In data set [12] the target is T3, Oxysterols receptor LXR-alpha (Homo sapiens, UniProt Q13133).
T3 sequence (Q13133 whole entry): T2 sequence (whole entry)
Nature of the data set: Agonist activity at LXRalpha (unknown origin) expressed in CHOK1 cells incubated for 24 hrs by GAL4-responsive luciferase reporter gene assay. It is filed as cell-based, CHO-K1. A digest of the protocol: as §1

In data set [13] the target is T4, Oxysterols receptor LXR-beta (Homo sapiens) (UniProt P55055).
T4 sequence (whole entry): T1 sequence (P55055 whole entry)
Description: Agonist activity at LXRbeta (unknown origin) expressed in CHOK1 cells incubated for 24 hrs by GAL4-responsive luciferase reporter gene assay relative to 10 uM T0901317. It is filed as cell-based. As to conditions: CHO-K1. A digest of the protocol: as §2

A short description of data set [14]: Clearance in hamster hepatic microsomes. It is filed as ADME. As to conditions: cricetinae, liver microsomes; read-out: CLH. In general terms: Microsomes from liver hold many membrane-bound enzymes, among them those of drug oxidation.
Data set [15] can be described thus: Clearance in human hepatic microsomes. In kind it is ADME. As to conditions: liver microsomes, read-out: CLH.
Data set [16] in a line: Clearance in mouse hepatic microsomes. As to conditions: liver microsomes, read-out: CLH. It is filed as ADME.
The target in data set [17] is T1, Oxysterols receptor LXR-beta. Description: Agonist activity at LXRbeta (unknown origin).

Structures are written as SMILES.

As for `CCCc1cc(C(O)(C(F)(F)F)C(F)(F)F)cc(CCC)c1OCCCC(=O)O`, in the data set with Syrian golden hamster, the Drug metabolism result is on record as “metabolite_detected”.
Consider `O=S(=O)(c1ccccc1)N(CC(F)(F)F)c1ccc(C(O)(C(F)(F)F)C(F)(F)F)cc1` [T091317], for which the Activity is on record as 75% in the data set with Hamster [1]; 251% in the data set on Hamster [2]; 40% in the data set with Hamster [4]; 124% in the data set on Hamster [6]; 76% with Hamster [9]. Further, the “fold change (FC)” value in the data set on Hamster [3] amounted to 3.4; in the data set with Hamster [5] it was 1.4; in the data set with Hamster [7], 1.3; in the data set with Hamster [8] it was 1.5.
A word on the EC50: it is the concentration that produces a half-maximal response. A higher EC50 goes with weaker potency. What is called Emax is the greatest response seen or fitted, relative to the assay's reference. With `CCCc1cc(C(O)(C(F)(F)F)C(F)(F)F)cc(CCC)c1OCCCCN1C(=O)NC(CC)(c2ccc3c(c2)OCO3)C1=O` (centres undefined), the results for the EC50 in data set [10] and in [12] were 700 nM and 600 nM, respectively. In addition, the Emax in [11] and in [13] was 118% in each case.
For the molecule `CCCc1cc(C(O)(C(F)(F)F)C(F)(F)F)ccc1OCCCCN1C(=O)NC(CCC)(c2ccc3c(c2)OCO3)C1=O` (centres undefined), the concentration for a half-maximal effect (EC50) was 1300 nM in [10] and 2300 nM in [12]. Moreover, the maximal effect (Emax) in [11] is 42%; in data set [13], 72%.
Take `CCCc1cc(C(O)(C(F)(F)F)C(F)(F)F)cc(CCC)c1OCCCCN1C(=O)NC(C)(c2ccc3c(c2)OCO3)C1=O` (centres undefined): the values for the EC50 in data set [10] and in data set [12] were 100 nM and 400 nM, respectively. Moreover, the maximal response (Emax) in [11] is 89%; in data set [13], 101%.
On to `CCCc1cc(C(O)(C(F)(F)F)C(F)(F)F)ccc1OCCCCN1C(=O)NC(C)(c2ccc3c(c2)OCO3)C1=O` (centres undefined), for which the values for the microsomal CLint in [14], in data set [15] and in [16] were 351 µL/min/mg, 31 µL/min/mg and 73 µL/min/mg, respectively. Besides, the EC50 in [10] was 500 nM; in data set [12], 1700 nM. Moreover, the maximum response (Emax) worked out at 54% in [11] and 118% in data set [13].
As for `CCCc1cc(C(O)(C(F)(F)F)C(F)(F)F)ccc1OCCCCN1C(=O)NC(CC)(c2ccc3c(c2)OCO3)C1=O` (centres undefined), the concentration for a half-maximal effect (EC50) in [10] is 700 nM; in [12] it was 1500 nM. Besides, the maximal response (Emax) in data set [11] stood at 72%; in data set [13], 172%.
In turn, `O=C(O)Cc1cccc(OCCCN(Cc2cccc(C(F)(F)F)c2Cl)CC(c2ccccc2)c2ccccc2)c1` gave a 50% effective concentration (EC50) in [17] of 400 nM. This counts as sub-micromolar.
